High-throughput results (PubChem)
SKKanGAS inh: inhibitors of SKKanGAS S. pyogenes growth in kanamycin (SK-promoter or general growth effect). inhibition, % at 7.5 µM. BacTiter-Glo, 6 h. AID 1662. 300,000 compounds, 1.3% hits;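 active means mean replicate score, as percent of positive control median, at least 50; inconclusive means mean below 50 but one replicate at or above 50; inactive means mean and every replicate below 50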;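 further: strain carries kanamycin resistance gene driven by streptokinase promoter and grows in 40 µg/ml kanamycin; loss of luminescence reflects streptokinase promoter inhibition or plain growth inhibition; 0% = median of DMSO wells and 100% = positive control at its reference dose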
Mdm2 MdmX PPI: inhibitors of human Mdm2/MdmX interaction. O15151+Q00987. SaOS-2 split-luciferase Mdm2/MdmX complementation, luminescence. inhibition, % at 8 µM. 330,000 compounds, 3% hits;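 active means inhibition of at least 50% at 8 µM in the primary screen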
Target sequence (O15151 whole entry, looked up): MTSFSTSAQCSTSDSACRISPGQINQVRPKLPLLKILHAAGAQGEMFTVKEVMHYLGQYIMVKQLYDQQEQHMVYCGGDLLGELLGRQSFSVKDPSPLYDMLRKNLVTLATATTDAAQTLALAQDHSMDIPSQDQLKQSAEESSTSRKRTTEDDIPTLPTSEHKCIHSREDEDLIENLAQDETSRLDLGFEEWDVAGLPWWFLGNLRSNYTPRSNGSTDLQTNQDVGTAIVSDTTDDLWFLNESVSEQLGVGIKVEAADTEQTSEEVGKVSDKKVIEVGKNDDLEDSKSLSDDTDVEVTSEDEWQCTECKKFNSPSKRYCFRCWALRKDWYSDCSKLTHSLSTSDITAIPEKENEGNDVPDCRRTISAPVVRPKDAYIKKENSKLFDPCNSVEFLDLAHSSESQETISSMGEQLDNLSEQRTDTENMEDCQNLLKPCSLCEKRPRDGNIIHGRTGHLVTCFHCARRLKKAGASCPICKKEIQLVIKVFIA
Target sequence (Q00987 whole entry, looked up): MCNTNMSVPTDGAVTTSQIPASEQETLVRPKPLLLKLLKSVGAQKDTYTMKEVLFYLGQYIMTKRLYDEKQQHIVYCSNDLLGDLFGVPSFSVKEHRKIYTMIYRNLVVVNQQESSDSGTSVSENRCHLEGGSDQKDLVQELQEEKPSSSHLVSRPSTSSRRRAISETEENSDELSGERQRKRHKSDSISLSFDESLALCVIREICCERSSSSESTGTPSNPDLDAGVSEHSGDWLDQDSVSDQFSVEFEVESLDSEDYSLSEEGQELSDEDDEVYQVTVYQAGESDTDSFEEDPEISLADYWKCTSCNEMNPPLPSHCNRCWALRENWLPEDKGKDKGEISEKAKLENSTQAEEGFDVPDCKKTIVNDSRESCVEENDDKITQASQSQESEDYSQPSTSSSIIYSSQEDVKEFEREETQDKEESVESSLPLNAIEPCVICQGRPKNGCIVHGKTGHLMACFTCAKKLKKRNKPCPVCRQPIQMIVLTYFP
T cruzi inh: T. cruzi replication inhibition; T. cruzi beta-gal in NIH3T3, luminescence, 90 h; inhibition, % (test concentration not listed); 300,000 compounds, 1.4% hits;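 active means mean inhibition across valid replicates above about 55%, limit read from the data; inconclusive means mean below that limit but half or more replicates reach it; inactive means mean below it, under half of replicates reach it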;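 further: signal also drops with host cell toxicity which is not excluded here; 0% = plate median of DMSO wells and 100% = zero luminescence signal; higher percent means less beta-gal luminescence so fewer parasites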
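Read-out: Parasite load inhibition, % | Test system: Mouse NIH/3T3 fibroblasts infected with β-gal-expressing T. cruzi Tulahuen C4 | Amount: 5,000 cells/well | Medium: DMEM, 2% fetal bovine serum | Signal: GalScreen β-gal luminescence, detergent lysis, 60 min | Timing: 3 h attach, ≥90 h co-culture | Also added: Tulahuen C4 trypomastigotes, 5000/well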
CSC inhib: cancer stem cell inhibition; cancer stem cell-like cells viability, luminescence; inhibition, % at 7.5 µM; 300,000 compounds, 1.1% hits; in the data active means inhibition above about 75%; inconclusive means no clear call, values can overlap the other calls; tested in HMLE shEcad cells
Calb FLC: affects C. albicans growth with fluconazole; C. albicans CaCi-2 (fluconazole-resistant clinical isolate) + fluconazole, Alamar Blue growth, 48 h; growth inhibition, % (no concentration beside the values); 300,000 compounds, 0.57% hits; AID 1979;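 active means growth inhibition above about 58% in most replicates, limit read from the data, passing the limit was not always enough; inconclusive means exactly half the replicates above a set limit; inactive means most replicates below a set limit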;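 further: all wells also contain fluconazole at 8 µg/ml as a sub-toxic cotreatment; 0% = median of DMSO wells and 100% = median of geldanamycin control wells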
Beta cell apopt: beta cell apoptosis inhibition; INS-1E cytokine-induced death, ATP luminescence, 48 h; percent of positive-control rescue, neutral wells zero; protection from apoptosis, % (concentration not given with the values); 300,000 compounds, 0.8% hits; AID 435005;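 active means Every replicate reaches about 75%, or at least half do and their mean reaches it too, limit read from the data; inconclusive means At least half of replicates reach the limit but their mean does not; inactive means Under half of replicates reach the limit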;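 further: 0% = cytokine-treated negative control wells and 100% = positive control rescue; higher means more ATP so stronger rescue from cytokine killing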
* marks the source's active call; other numbers are inactive results; ? = inconclusive; nt = no result shown. Shown are actives, neighbours in structure and some others; about 5.7% of the full set was active somewhere.

SMILES	SKKanGAS inh	Mdm2 MdmX PPI	T cruzi inh	CSC inhib	Calb FLC	Beta cell apopt
O=C(NCc1ccccn1)C(=O)NCC1OCCN1S(=O)(=O)c1ccc([N+](=O)[O-])cc1 (stereo not given)	0.8	6.1	19.3	-11.6	1.1	-7.4
CC1(C)CC(=O)C2=C(C1)NC1=C(C(=O)c3ccccc31)C2c1ccccc1 (stereo not given)	8.1	0.5	22.1	-9.5	15.8	5.2
O=C(Cn1c(O)c(/C=C2\C=Nc3ccccc32)sc1=O)Nc1ccc2c(c1)OCO2	2.6	39.9	-2.5	4.2	13.0	-3.6
C/C(=N\OC(=O)NC(C)C)c1sc(-c2ccccc2)nc1C	-4.2	-18.9	24.1	-8.1	-3.8	4.8
CCCCn1c2ccc(C)cc2c2nnc(SCCN3CCCCC3)nc21	4.8	17.5	52.0	36.4	-1.4	21.6
O=C(N/N=C/c1ccc(Br)s1)c1ccc([N+](=O)[O-])cc1	3.0	21.7	75.6*	25.9	3.0	11.8
O=S(=O)(c1ccccc1)N(CC(O)Cn1c2ccccc2c2ccccc21)c1ccccc1 (stereo not given)	42.8	43.4	35.3	94.7*	3.6	nt
COc1ccccc1NS(=O)(=O)c1cc(C(=O)N2CCCC2)ccc1F	nt	19.9	nt	nt	nt	nt
O=C(NCC(c1ccco1)N1CCc2ccccc21)c1ccccc1F (stereo not given)	13.3	20.5	1.6	7.6	29.8	2.1
COc1cc(/C=N/NC(=O)c2cccc(N3CCCC3=O)c2)ccc1O	0.4	14.8	-14.1	12.2	7.8	-1.0
Cc1cccc(NC2=C/C(=N/S(=O)(=O)c3cccs3)c3ccccc3C2=O)c1	nt	nt	nt	119.1*	nt	104.7*
CC(C)CCC(CCNCc1ccccn1)c1ccc(Cl)cc1 (stereo not given)	51.4*	11.7	1.4	18.2	-10.8	30.7
O=C(Nc1cccc(S(=O)(=O)Nc2ccc(Cl)cc2)c1)c1ccccn1	nt	-1.8	nt	nt	nt	-2.8
COC(=O)c1sccc1NC(=O)/C=C/c1c(Cl)cccc1Cl	4.4	11.6	7.2	-3.8	-20.1	13.9
CC1CCc2c(sc(NC(=O)CCC(=O)O)c2C(=O)NC2CC2)C1 (stereo not given)	-3.1	-0.3	-7.0	-3.8	0.4	1.8
O=C(CN1C(=O)c2ccccc2S1(=O)=O)c1cccc(Br)c1	1.5	23.3	-5.5	-8.7	-2.9	-0.7
O=C(NC(=S)Nc1ccc2nc[nH]c2c1)c1ccccc1	-3.5	-12.0	-4.1	3.6	10.0	-1.7
O=C(NCc1cccs1)c1cc(-c2ccncc2)nc2ccc(Br)cc12	-7.1	-8.7	54.8*	9.8	49.8	-0.9
O=C(OC(c1ccccc1)c1nccc2ccccc12)c1cc([N+](=O)[O-])cc([N+](=O)[O-])c1 (stereo not given)	6.9	19.7	57.8*	-2.2	22.2	19.2
CN1/C(=C/C(=O)c2cccs2)Sc2ccccc21	-12.9	-116.4	-4.7	-8.7	83.7*	nt
N#C/C(=C(/O)CN1CCN(c2ccccc2F)CC1)c1nc(-c2ccccc2)cs1	55.3*	4.6	6.0	39.3	12.9	-3.4
O=C(COc1ccc(Cl)cc1Cl)Nc1ccc(-c2ccc(N3CCOCC3)nn2)cc1	50.6*	-8.6	22.6	nt	10.5	1.9
CCCc1cc2c(=O)c(-c3ccc4c(c3)OCCO4)coc2cc1OC(=O)c1ccco1	7.6	-205.4	7.3	88.7*	-7.5	4.3
COc1ccc(/C=C2\SC(=S)N(NC(=O)c3ccncc3)C2=O)cc1OC	-8.9	17.7	3.7	-5.5	-10.0	3.6
C/C(=C/CCC(C)C1CCC2(C)C3CCC4C(C)(C)C(=O)CCC4(C)C3=CCC12C)C(=O)O (stereo not given)	105.1*	nt	-4.5	nt	-10.7	nt
SMILES	SKKanGAS inh	Mdm2 MdmX PPI	T cruzi inh	CSC inhib	Calb FLC	Beta cell apopt
OCCCCC#Cc1c(-c2ccsc2)sc2ccccc12	64.8*	13.5	13.3	98.7*	6.4	-3.3
Cc1ccc(NC(=O)c2cccc(S(=O)(=O)N3CCN(c4ccc(F)cc4)CC3)c2)nc1	4.0	12.4	-4.7	nt	-13.6	0.0
COc1ccc([N+](=O)[O-])c(OC)c1C(=O)NC(=O)Nc1nc(C)nc(C)n1	-1.5	25.8	-14.9	-5.2	-6.4	-1.9
Cc1ccc(-c2nnn(CC(=O)N3c4ccccc4CCc4ccccc43)n2)cc1	-3.7	12.3	57.8*	14.1	26.1	-6.5
CC(NCc1cccc(OCc2ccccc2)c1)C(O)c1ccccc1 (stereo not given)	-7.8	19.9	8.7	8.9	-5.3	0.0
O=C(CSc1nc2ccccc2s1)N1CCCCC1	2.2	-63.9	6.2	-4.3	-8.4	2.3
CCOC(=O)c1c(NC(=O)COC(=O)c2ccc(C)s2)sc2c1CC(C)(C)NC2(C)C	63.4*	30.3	9.1	3.9	12.7	-10.4
COC(=O)c1cc(=O)n(-c2ccc(F)cc2)c(=Nc2ccc(F)cc2)s1	-5.4	42.3	41.9	15.9	11.1	-0.7
Oc1ccccc1C1Nc2cccc3cccc(c23)N1	20.6	0.7	4.1	-0.2	1.3	3.3
O=C(/C=C/c1cccs1)NC(=S)Nc1ccc(S(=O)(=O)Nc2ccccc2C(F)(F)F)cc1	59.3*	5.7	8.4	43.2	14.4	-7.0
Cc1c(C(=O)Nc2nc3ccccc3[nH]2)oc2c(Cl)cccc12	66.8*	32.5	69.8*	9.5	2.1	38.1
O=C(NNC(=O)c1cc(Br)c(Br)s1)c1csc(N2CCOCC2)n1	-6.3	8.8	8.0	-4.1	-1.5	-5.2
Cc1nc2c(=O)oc3ccccc3c2n1-c1ccccc1	-2.3	12.1	-6.0	-9.3	91.6*	-1.7
N=C1SC(c2ccccc2)C(=O)N1c1ncc(Cc2ccccc2)s1 (stereo not given)	97.2*	14.4	3.5	64.9	3.7	12.0
O=[N+]([O-])c1ccccc1NCCNc1ncc(C(F)(F)F)cc1Cl	52.2*	-68.1	21.2	4.5	-14.2	3.2
Cc1sc2ncnc(N/N=C/c3ccccc3O)c2c1C	93.8*	nt	32.4	104.8*	33.9	85.5*
O=C1OCCN1C(=O)[C@H]1[C@H](c2ccc(Cl)cc2)C(c2ccccc2)=NN1c1ccccc1	nt	5.0	nt	nt	nt	nt
O=C(Nc1ccccc1)Nc1ccccc1-n1ccnc1	-8.3	5.8	60.8*	-19.0	22.6	5.3
CCOC(=O)c1[nH]c(C)c(C(=O)OCC(=O)NC(=O)NC(C)(C)C)c1C	2.0	11.6	2.6	-0.6	-5.4	-7.6
NS(=O)(=O)c1ccc(Nc2nc(-c3cccc([N+](=O)[O-])c3)cs2)cc1	-14.9	-1.4	57.8*	-2.1	-7.6	19.4
CC(C)Oc1ccc(C(=O)Nc2nnc(C3=COCCO3)o2)cc1	72.7*	22.4	7.1	22.4	65.0	nt
CN(C)CCN(C(=O)c1ccc(N2C(=O)CCC2=O)cc1)c1nc2cc3c(cc2s1)OCO3	-6.5	-40.3	56.7*	7.8	-5.6	0.6
CCOc1ccc(/C=N/NC(=S)NC2CC3C=CC2C3)cc1 (stereo not given)	64.2*	23.9	6.3	59.2	2.0	-4.2
CC1(C)N=C(N)N=C(N)N1c1ccccc1	104.6*	-3.5	-4.1	0.0	12.8	17.8
